Measurements: ChEMBL document CHEMBL1142465, “Novel potent inhibitors of A. thaliana cytokinin oxidase/dehydrogenase” (Bioorg Med Chem, 2008)

Experiments:
[1] = tested on: Triticum aestivum; experiment: Cytokinin-like effect in wheat assessed as retention of chlorophyll in excised leaves at 100 umol/L by senescence assay relative to 6-benzylaminopurine; format: functional; settings: at 100 µM
[2] = tested on: Amaranthus; experiment: Cytokinin-like effect in Amaranthus cotyledons assessed as dark induction of betacyanin synthesis at 100 umol/L relative to 6-benzylaminopurine; format: functional; settings: at 100 µM
[3] = tested on: Nicotiana tabacum; experiment: Cytokinin-like effect in tobacco assessed as stimulation of callus growth at 100 umol/L relative to 6-benzylaminopurine; format: functional
Outline: (§1)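 Cytokinin-dependent tobacco callus growth in 6-well plates, 3 mL MS medium per well, otherwise per published protocol. Compounds from DMSO stocks diluted into medium, final DMSO ≤0.2%. Five replicates per concentration, whole test repeated at least three times. Activity expressed relative to BAP set at 100 (reference 10^-6 M BAP) at the optimal concentration.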

[4] = target: T1, Histidine kinase 3 (Arabidopsis thaliana, UniProt Q9C5U1); experiment: Activation of Arabidopsis thaliana AHK3 receptor expressed in Escherichia coli KMI001 by beta-galactosidase activity
T1 sequence (Q9C5U1 whole entry): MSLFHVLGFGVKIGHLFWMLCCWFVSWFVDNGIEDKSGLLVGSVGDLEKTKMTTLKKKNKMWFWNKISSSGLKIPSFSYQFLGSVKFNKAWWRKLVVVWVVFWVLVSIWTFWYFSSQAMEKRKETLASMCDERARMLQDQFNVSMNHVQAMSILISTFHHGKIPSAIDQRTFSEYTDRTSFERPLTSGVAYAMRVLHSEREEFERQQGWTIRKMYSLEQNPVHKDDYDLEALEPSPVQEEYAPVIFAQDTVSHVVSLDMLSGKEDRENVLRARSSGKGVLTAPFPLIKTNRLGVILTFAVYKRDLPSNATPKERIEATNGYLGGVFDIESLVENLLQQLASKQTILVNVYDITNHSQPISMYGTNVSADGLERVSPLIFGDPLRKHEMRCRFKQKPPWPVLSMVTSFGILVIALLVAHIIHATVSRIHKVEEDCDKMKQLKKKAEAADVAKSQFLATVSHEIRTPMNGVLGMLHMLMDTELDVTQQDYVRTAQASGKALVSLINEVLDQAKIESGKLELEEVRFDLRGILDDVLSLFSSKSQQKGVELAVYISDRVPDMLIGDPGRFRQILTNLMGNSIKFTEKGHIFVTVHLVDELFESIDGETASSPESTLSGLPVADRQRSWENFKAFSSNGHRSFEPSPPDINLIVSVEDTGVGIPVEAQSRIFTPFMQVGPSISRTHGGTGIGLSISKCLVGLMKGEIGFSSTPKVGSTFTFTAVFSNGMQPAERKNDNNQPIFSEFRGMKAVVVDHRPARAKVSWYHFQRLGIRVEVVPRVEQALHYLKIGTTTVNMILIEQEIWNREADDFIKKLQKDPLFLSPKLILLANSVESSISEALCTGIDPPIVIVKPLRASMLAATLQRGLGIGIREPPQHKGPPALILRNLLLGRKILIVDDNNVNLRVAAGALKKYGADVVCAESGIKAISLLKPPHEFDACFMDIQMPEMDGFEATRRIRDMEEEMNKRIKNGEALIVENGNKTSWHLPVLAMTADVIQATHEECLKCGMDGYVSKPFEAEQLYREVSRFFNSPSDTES

[5] = tested on: Nicotiana tabacum; experiment: Cytokinin-like effect in tobacco assessed as stimulation of callus growth at 10 umol/L relative to 6-benzylaminopurine; format: functional; settings: at 10 µM
[6] = target: T2, Cytokinin dehydrogenase 2 (Arabidopsis thaliana, UniProt Q9FUJ3); experiment: Inhibition of sArabidopsis thaliana CKX2 expressed in Saccharomyces cerevisiae 23344c ura-
T2 sequence (Q9FUJ3 whole entry): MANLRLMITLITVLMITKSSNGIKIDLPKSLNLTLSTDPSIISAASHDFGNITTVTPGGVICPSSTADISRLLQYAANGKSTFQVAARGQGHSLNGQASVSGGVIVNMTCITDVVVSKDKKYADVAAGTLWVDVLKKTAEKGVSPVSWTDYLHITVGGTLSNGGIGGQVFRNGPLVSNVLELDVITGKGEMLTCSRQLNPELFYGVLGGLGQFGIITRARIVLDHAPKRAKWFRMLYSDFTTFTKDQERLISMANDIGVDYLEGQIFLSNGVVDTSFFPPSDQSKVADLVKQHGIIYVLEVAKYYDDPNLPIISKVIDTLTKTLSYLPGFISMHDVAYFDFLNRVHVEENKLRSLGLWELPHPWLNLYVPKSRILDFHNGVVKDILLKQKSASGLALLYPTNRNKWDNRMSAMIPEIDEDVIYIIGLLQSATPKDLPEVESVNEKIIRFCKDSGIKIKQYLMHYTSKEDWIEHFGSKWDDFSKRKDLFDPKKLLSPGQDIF

[7] = target: Histidine kinase 4 (Arabidopsis thaliana, UniProt Q9C5U0); experiment: Activation of Arabidopsis thaliana AHK4/CRE1 receptor expressed in Escherichia coli KMI001 by beta-galactosidase activity
[8] = tested on: Nicotiana tabacum; experiment: Cytokinin-like effect in tobacco assessed as stimulation of callus growth at 1 umol/L relative to 6-benzylaminopurine; format: functional; outline: as §1
[9] = tested on: Amaranthus; experiment: Cytokinin-like effect in Amaranthus cotyledons assessed as dark induction of betacyanin synthesis at 10 umol/L relative to 6-benzylaminopurine; format: functional
Outline: (§2)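 Dark induction of betacyanin synthesis in Amaranthus cotyledons, per previously published protocol. Compounds from DMSO stocks diluted into medium, final DMSO ≤0.2%. Five replicates per concentration, whole test repeated at least three times. Relative activity taken at the optimal concentration against BAP set at 100 (reference 10^-5 M BAP).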

[10] = tested on: Amaranthus; experiment: Cytokinin-like effect in Amaranthus cotyledons assessed as dark induction of betacyanin synthesis at 0.1 umol/L relative to 6-benzylaminopurine; format: functional; outline: as §2
[11] = tested on: Nicotiana tabacum; experiment: Cytokinin-like effect in tobacco assessed as stimulation of callus growth at 0.1 umol/L relative to 6-benzylaminopurine; format: functional; outline: as §1
[12] = tested on: Nicotiana tabacum; experiment: Toxicity in tobacco assessed as inhibition of callus growth at 100 uM; settings: in vivo
Outline: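 Tobacco callus growth dose-response up to 100 µM in 6-well plates with 3 mL MS medium per well. Compounds from DMSO stocks diluted into medium, final DMSO ≤0.2%. Five replicates per concentration. Readings compared against a control treatment with no cytokinin.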

Histidine kinase 4, sequence (Q9C5U0 whole entry): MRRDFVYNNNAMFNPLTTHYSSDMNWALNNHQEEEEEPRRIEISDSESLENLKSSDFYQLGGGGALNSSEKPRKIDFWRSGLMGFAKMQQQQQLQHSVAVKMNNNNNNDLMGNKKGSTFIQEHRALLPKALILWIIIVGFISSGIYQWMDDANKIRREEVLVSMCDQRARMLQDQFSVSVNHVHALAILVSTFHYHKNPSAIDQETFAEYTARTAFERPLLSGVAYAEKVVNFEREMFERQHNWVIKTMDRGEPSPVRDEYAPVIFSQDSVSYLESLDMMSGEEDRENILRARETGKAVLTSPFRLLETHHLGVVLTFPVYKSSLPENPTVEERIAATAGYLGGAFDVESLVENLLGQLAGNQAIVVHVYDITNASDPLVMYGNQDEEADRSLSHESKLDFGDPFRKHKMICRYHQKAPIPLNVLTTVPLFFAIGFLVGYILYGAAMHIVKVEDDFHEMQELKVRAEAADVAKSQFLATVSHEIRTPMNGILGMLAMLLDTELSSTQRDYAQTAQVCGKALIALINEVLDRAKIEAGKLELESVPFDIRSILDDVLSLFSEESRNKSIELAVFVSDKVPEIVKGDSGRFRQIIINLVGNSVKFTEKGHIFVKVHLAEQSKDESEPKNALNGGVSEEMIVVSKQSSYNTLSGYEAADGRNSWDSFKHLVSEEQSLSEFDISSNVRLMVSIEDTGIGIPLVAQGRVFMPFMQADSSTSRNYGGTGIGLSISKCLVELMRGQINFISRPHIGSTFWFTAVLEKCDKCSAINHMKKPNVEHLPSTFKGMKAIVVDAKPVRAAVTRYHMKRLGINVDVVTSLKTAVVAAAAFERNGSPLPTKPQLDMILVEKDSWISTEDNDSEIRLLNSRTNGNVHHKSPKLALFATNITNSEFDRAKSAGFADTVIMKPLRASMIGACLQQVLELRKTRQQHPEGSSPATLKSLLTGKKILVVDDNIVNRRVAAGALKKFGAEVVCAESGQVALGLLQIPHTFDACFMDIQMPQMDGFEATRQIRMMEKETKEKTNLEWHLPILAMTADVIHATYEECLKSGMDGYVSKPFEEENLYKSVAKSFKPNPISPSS

| SMILES | EC50 [4] [µM] | IC50 [6] [µM] | EC50 [7] [µM] | Activity [1] [%] | Activity [2] [%] | Activity [3] [%] | Activity [5] [%] | Activity [8] [%] | Activity [9] [%] | Activity [10] [%] | Activity [11] [%] | Activity [12] |
| --- | --- | --- | --- | --- | --- | --- | --- | --- | --- | --- | --- | --- |
| c1ccc(Nc2ncnc3[nH]cnc23)cc1 | > 50 | – | – | 14 | 52 | 47 | – | – | – | – | – | – |
| COc1ccccc1Nc1nc(Cl)nc2[nH]cnc12 | 33 | > 100 | – | 29 | 63 | – | 100 | – | – | – | – | – |
| COc1ccc(Nc2nc(Cl)nc3[nH]cnc23)cc1 | – | > 100 | – | 19 | 60 | – | 76 | – | – | – | – | – |
| Clc1nc(Nc2ccccc2)c2nc[nH]c2n1 | > 50 | 80 | – | 23 | 139 | – | – | 103 | – | – | – | – |
| Oc1ccccc1Nc1nc(Cl)nc2nc[nH]c12 | 19 | > 100 | > 50 | – | – | – | – | – | – | – | – | – |
| COc1cccc(Nc2nc(Cl)nc3c2ncn3C(C)C)c1 | – | > 100 | – | 5 | 44 | – | 38 | – | – | – | – | – |
| Oc1ccc(Nc2nc(Cl)nc3[nH]cnc23)cc1 | 16.5 | > 100 | 4.6 | 14 | 47.5 | 60 | – | – | – | – | – | – |
| O=C(Nc1ccccc1)Nc1cnns1 [THIDIAZURON] | 0.95 | 29 | 1 | 108.7 | – | – | – | – | – | 121.1 | 102.3 | – |
| C/C(=C\CNc1ncnc2[nH]cnc12)CO | 0.7 | – | 1.1 | 122 | 129.6 | – | 104.6 | – | – | – | – | – |
| COc1cccc(Nc2nc(SC)nc3[nH]cnc23)c1 | – | > 100 | – | 2 | 101 | – | 91 | – | – | – | – | – |
| Fc1ccc(Nc2nc(Cl)nc3[nH]cnc23)cc1 | 50 | 50 | – | 5 | 92 | – | – | 99 | – | – | – | Non-toxic |
| COc1cccc(Nc2nc(Cl)nc3c2ncn3C)c1 | – | 61 | – | 30 | 69 | – | 76 | – | – | – | – | – |

More lines, in order of falling IC50 [6], values ahead:

| EC50 [4] [µM] | IC50 [6] [µM] | EC50 [7] [µM] | SMILES | Activity [1] [%] | Activity [2] [%] | Activity [3] [%] | Activity [5] [%] | Activity [8] [%] | Activity [9] [%] | Activity [10] [%] | Activity [11] [%] | Activity [12] |
| --- | --- | --- | --- | --- | --- | --- | --- | --- | --- | --- | --- | --- |
| – | 27 | – | COc1cccc(Nc2nc(N)nc3[nH]cnc23)c1 | 16 | 116 | – | 71 | – | – | – | – | – |
| 15.1 | 25.4 | > 50 | Clc1ccc(Nc2nc(Cl)nc3[nH]cnc23)cc1 | 10 | 139 | – | 77 | – | – | – | – | – |
| – | 14 | – | COc1cccc(Nc2nc([N+](=O)[O-])nc3[nH]cnc23)c1 | 15 | 43 | 35.5 | – | – | – | – | – | – |
| 2.3 | 12.4 | 31 | COc1cccc(Nc2ncnc3[nH]cnc23)c1 | 13 | 124.5 | – | 42 | – | – | – | – | – |
| 6 | 7.5 | 24.8 | Fc1cccc(Nc2nc(Cl)nc3[nH]cnc23)c1 | 15 | 147 | – | – | 101 | – | – | – | – |
| 10.7 | 3.9 | – | Clc1cccc(Nc2nc(Cl)nc3[nH]cnc23)c1 | 11.5 | – | – | 95 | – | 119 | – | – | – |
| 13 | 3.75 | 3.75 | Oc1cccc(Nc2nc(Cl)nc3[nH]cnc23)c1 | 6 | 52 | – | 111 | – | – | – | – | – |
| 21 | 1.9 | 7 | COc1cccc(Nc2nc(Cl)nc3[nH]cnc23)c1 | 11 | 149 | – | 103 | – | – | – | – | – |
| 19 | 1 | 19 | COc1cccc(Nc2nc(F)nc3[nH]cnc23)c1 | 13.5 | 107 | – | 74 | – | – | – | – | – |
